Source: ChEMBL document CHEMBL4840318, “The Total Chemical Synthesis and Biological Evaluation of the Cationic Antimicrobial Peptides, Laterocidine and Brevicidine” (2021)
Converted amounts (≈) assume the structure as drawn. Positions of bridges follow the written chain, without caps; N, C: chain ends. Non-standard residues stand in square brackets, D forms with d. Residues, ends and D or L forms follow the SMILES beside them. ξ: configuration not given here. *: point of attachment. Octanoyl(7-Me) = CC(C)CCCCCC(=O)*; Hexanoyl(4ξ-Me) = CCC(C)CCC(=O)*; dOrn = NCCC[C@@H](N)C(=O)O; X1 = CC[C@H](C)CCCCC(=O)*; Orn = NCCC[C@H](N)C(=O)O; Dab = NCC[C@H](N)C(=O)O

Columns and labels:
Type in all cases: functional
[1] = system: Escherichia coli; test: Antibacterial activity against Escherichia coli ATCC 25922 assessed as inhibition of bacterial growth incubated for 18 hrs by CLSI protocol based method
How it was run: (§1)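 CLSI broth microdilution in cation-adjusted Mueller Hinton broth, in polypropylene plates. Bacteria were grown at 37 °C with shaking (200 rpm) for 8 h, then diluted into fresh medium and added to the wells. Compounds were tested as twofold dilutions from 64 to 0.25 μM (final), in triplicate, with growth and sterility controls. Plates were incubated at 37 °C with shaking. MIC is the lowest concentration with no growth, consistent across three biological replicates.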

[2] = system: Staphylococcus aureus; test: Antibacterial activity against Staphylococcus aureus ATCC 29213 assessed as inhibition of bacterial growth incubated for 18 hrs by CLSI protocol based method; how it was run: as §1
[3] = system: Staphylococcus aureus; test: Antibacterial activity against methicillin-resistant Staphylococcus aureus assessed as inhibition of bacterial growth incubated for 24 hrs by multiplate photometer method
[4] = system: Escherichia coli; test: Antibacterial activity against Escherichia coli ATCC 25922 assessed as inhibition of bacterial growth incubated for 24 hrs by multiplate photometer method

Q: `CC[C@H](C)CCCCC(=O)N[C@@H](CCN)C(=O)N[C@H](C(=O)N[C@@H](CCN)C(=O)N[C@H]1CCNC(=O)[C@H]([C@@H](C)O)NC(=O)[C@H](CCN)NC(=O)[C@H](CCN)NC(=O)[C@H](CC(C)C)NC(=O)[C@@H](Cc2ccccc2)NC(=O)[C@H](CCN)NC1=O)[C@@H](C)O` (X1-[Dab]T[Dab][Dab][Dab][dF]L[Dab][Dab]T; lactam 4-C) was tested. Which MIC [1] did it give?
A: The MIC was 0.3 µg/mL (≈ 0.249 µM).

Q: And the MIC [2]?
A: The MIC was over 64 µg/mL.

Q: What about the MIC [3] of the same molecule?
A: Its MIC is 32 µg/mL (≈ 26.6 µM).

Q: What about the MIC [4] of the same molecule?
A: The MIC was 1 µg/mL (≈ 0.831 µM).

Q: Which results are given for `CCC(C)CCC(=O)N[C@H](CC(N)=O)C(=O)N[C@H](Cc1ccc(O)cc1)C(=O)N[C@H](Cc1c[nH]c2ccccc12)C(=O)N[C@H](CCCN)C(=O)N[C@@H](CCCN)C(=O)NCC(=O)N[C@H](CCCN)C(=O)N[C@@H](Cc1c[nH]c2ccccc12)C(=O)N[C@@H]1C(=O)N[C@@H]([C@@H](C)CC)C(=O)NCC(=O)N[C@@H](CO)C(=O)O[C@@H]1C` (some centres undefined) ({Hexanoyl(4ξ-Me)}-[dN][dY][dW][dOrn][Orn]G[dOrn]WTIGS; ester 9-C)?
A: MIC [1]: 2 µg/mL (≈ 1.32 µM); MIC [2]: > 64 µg/mL; MIC [3]: > 64 µg/mL; MIC [4]: 2 µg/mL (≈ 1.32 µM)

Q: `CC[C@H](C)[C@@H]1NC(=O)[C@@H](NC(=O)[C@H](Cc2c[nH]c3ccccc23)NC(=O)[C@@H](CCCN)NC(=O)CNC(=O)[C@H](CCCN)NC(=O)[C@@H](CCCN)NC(=O)[C@@H](Cc2c[nH]c3ccccc23)NC(=O)[C@@H](Cc2ccc(O)cc2)NC(=O)[C@@H](CO)NC(=O)CCCCCC(C)C)[C@@H](C)OC(=O)CNC(=O)CNC(=O)[C@H](CC(N)=O)NC1=O` ({Octanoyl(7-Me)}-[dS][dY][dW][dOrn][Orn]G[dOrn]WTINGG; ester 9-C) was tested. Which MIC [1] did it give?
A: Its MIC is 0.25 µg/mL (≈ 0.156 µM).

Q: And the MIC [2]?
A: Its MIC is over 64 µg/mL.

Q: And the MIC [3]?
A: The MIC was over 64 µg/mL.

Q: And the MIC [4]?
A: Its MIC is 2 µg/mL (≈ 1.25 µM).

Q: With `CC1(C)S[C@@H]2[C@H](NC(=O)[C@H](N)c3ccc(O)cc3)C(=O)N2[C@H]1C(=O)O` [AMOXICILLIN] as the molecule, how does the MIC [1] read?
A: The MIC was 6 µg/mL (≈ 16.4 µM).

Q: And the MIC [2]?
A: Its MIC is 3 µg/mL (≈ 8.21 µM).
